Measurements from ChEMBL document CHEMBL1255429, “Efflux pumps are involved in the defense of Gram-negative bacteria against the natural products isobavachalcone and diospyrone” (2010).
In brackets after ≈: the same amount, converted by molar mass.

Tests used:
Assay type in all cases: functional
Escherichia coli [1] = experiment: Antimicrobial activity against Escherichia coli AG100A after 18 hrs by rapid INT colorimetric assay
Outline: (§1)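 Strains precultured overnight on Mueller-Hinton agar. Samples dissolved in DMSO-MHB, serially diluted twofold in MHB, inoculum 1.5 × 10^6 CFU/ml in MHB added; 37°C, 18 h; final DMSO <2.5%. 0.2 mg/ml INT then added, 30 min at 37°C. MIC = lowest concentration preventing yellow-to-pink reduction, i.e. complete growth inhibition.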

Klebsiella aerogenes [2] = experiment: Antimicrobial activity against Enterobacter aerogenes EA27 after 18 hrs by rapid INT colorimetric assay; conditions: EA27, 18 h
Outline: (§2)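 Strains precultured overnight on Mueller-Hinton agar. Sample dissolved in DMSO-MHB, twofold serial dilutions in MHB, inoculum 1.5 × 10^6 CFU/ml; final DMSO below 2.5%. Incubated 37°C 18 h, then 0.2 mg/ml INT added, 30 min at 37°C. MIC = lowest concentration preventing yellow-to-pink change (complete growth inhibition). DMSO-only wells as negative control.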

Klebsiella aerogenes [3] = experiment: Antimicrobial activity against Enterobacter aerogenes EA3 after 18 hrs by rapid INT colorimetric assay; conditions: EA3, 18 h; outline: as §2
Enterobacter cloacae [4] = experiment: Antimicrobial activity against Enterobacter cloacae Ec07769 after 18 hrs by rapid INT colorimetric assay; conditions: Ec07769, 18 h; outline: as §2
Escherichia coli [5] = experiment: Antimicrobial activity against tetracycline-resistant Escherichia coli AG102 after 18 hrs by rapid INT colorimetric assay in presence of efflux pump inhibitor phenylalanine arginine; conditions: AG102, 18 h
Outline: (§3)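 Broth microdilution MIC in Mueller-Hinton broth with PAßN at a final 20 μg/ml throughout. Twofold dilutions of sample from DMSO-MHB stock; inoculum 1.5 × 10^6 CFU/ml; 18 h at 37°C, final DMSO <2.5%. Growth read by INT (0.2 mg/ml, 30 min, 37°C). MIC taken as lowest concentration with no pink colour.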

Klebsiella aerogenes [6] = experiment: Antimicrobial activity against Enterobacter aerogenes EA298 after 18 hrs by rapid INT colorimetric assay in presence of efflux pump inhibitor phenylalanine arginine; conditions: EA298, 18 h
Escherichia coli [7] = experiment: Antimicrobial activity against tetracycline-resistant Escherichia coli AG100A after 18 hrs by rapid INT colorimetric assay in presence of efflux pump inhibitor phenylalanine arginine; outline: as §3
Klebsiella pneumoniae [8] = experiment: Antimicrobial activity against Klebsiella pneumoniae KP63 after 18 hrs by rapid INT colorimetric assay; conditions: KP63, 18 h; outline: as §2
Klebsiella aerogenes [9] = experiment: Antimicrobial activity against Enterobacter aerogenes EA289 after 18 hrs by rapid INT colorimetric assay; conditions: EA289, 18 h; outline: as §2
Pseudomonas aeruginosa [10] = experiment: Antimicrobial activity against Pseudomonas aeruginosa PA124 after 18 hrs by rapid INT colorimetric assay in presence of efflux pump inhibitor phenylalanine arginine; conditions: PA124, 18 h
Pseudomonas aeruginosa [11] = experiment: Antimicrobial activity against Pseudomonas aeruginosa PAO1 after 18 hrs by rapid INT colorimetric assay; conditions: PAO1, 18 h; outline: as §1
Klebsiella aerogenes [12] = experiment: Antimicrobial activity against Enterobacter aerogenes EA294 after 18 hrs by rapid INT colorimetric assay in presence of efflux pump inhibitor phenylalanine arginine; conditions: EA294, 18 h
Klebsiella aerogenes [13] = experiment: Antimicrobial activity against Enterobacter aerogenes EA5 after 18 hrs by rapid INT colorimetric assay; conditions: EA5, 18 h; outline: as §2
Pseudomonas aeruginosa [14] = experiment: Antimicrobial activity against Pseudomonas aeruginosa PAO1 after 18 hrs by rapid INT colorimetric assay in presence of efflux pump inhibitor phenylalanine arginine; conditions: PAO1, 18 h
Escherichia coli [15] = experiment: Antimicrobial activity against Escherichia coli ATCC 10536 after 18 hrs by rapid INT colorimetric assay in presence of efflux pump inhibitor phenylalanine arginine beta-naphthylamide; conditions: ATCC 10536, 18 h; outline: as §3
Escherichia coli [16] = experiment: Antimicrobial activity against Escherichia coli AG100 after 18 hrs by rapid INT colorimetric assay in presence of efflux pump inhibitor phenylalanine arginine; conditions: AG100, 18 h
Klebsiella aerogenes [17] = experiment: Antimicrobial activity against Enterobacter aerogenes EA27 after 18 hrs by rapid INT colorimetric assay in presence of efflux pump inhibitor phenylalanine arginine; conditions: EA27, 18 h
Klebsiella aerogenes [18] = experiment: Antimicrobial activity against Enterobacter aerogenes EA-CM64 after 18 hrs by rapid INT colorimetric assay in presence of efflux pump inhibitor phenylalanine arginine; conditions: EA-CM64, 18 h
Pseudomonas aeruginosa [19] = experiment: Antimicrobial activity against Pseudomonas aeruginosa PA124 after 18 hrs by rapid INT colorimetric assay; conditions: PA124, 18 h; outline: as §1
Klebsiella aerogenes [20] = experiment: Antimicrobial activity against Enterobacter aerogenes EA289 after 18 hrs by rapid INT colorimetric assay in presence of efflux pump inhibitor phenylalanine arginine; conditions: EA289, 18 h
Escherichia coli [21] = experiment: Antimicrobial activity against Escherichia coli ATCC 10536 after 18 hrs by rapid INT colorimetric assay; conditions: ATCC 10536, 18 h; outline: as §2
Klebsiella aerogenes [22] = experiment: Antimicrobial activity against Enterobacter aerogenes EA3 after 18 hrs by rapid INT colorimetric assay in presence of efflux pump inhibitor phenylalanine arginine; conditions: EA3, 18 h
Escherichia coli [23] = experiment: Antimicrobial activity against tetracycline-resistant Escherichia coli AG100A after 18 hrs by rapid INT colorimetric assay; outline: as §1
Klebsiella pneumoniae [24] = experiment: Antimicrobial activity against Klebsiella pneumoniae KP55 after 18 hrs by rapid INT colorimetric assay in presence of efflux pump inhibitor phenylalanine arginine; conditions: KP55, 18 h
Klebsiella aerogenes [25] = experiment: Antimicrobial activity against Enterobacter aerogenes EA294 after 18 hrs by rapid INT colorimetric assay; conditions: EA294, 18 h; outline: as §1
Escherichia coli [26] = experiment: Antimicrobial activity against tetracycline-resistant Escherichia coli AG102 after 18 hrs by rapid INT colorimetric assay; conditions: AG102, 18 h; outline: as §1
Escherichia coli [27] = experiment: Antimicrobial activity against Escherichia coli AG100A after 18 hrs by rapid INT colorimetric assay in presence of efflux pump inhibitor phenylalanine arginine
Klebsiella aerogenes [28] = experiment: Antimicrobial activity against Enterobacter aerogenes ATCC 13048 after 18 hrs by rapid INT colorimetric assay in presence of efflux pump inhibitor phenylalanine arginine; conditions: ATCC 13048, 18 h
Klebsiella pneumoniae [29] = experiment: Antimicrobial activity against Klebsiella pneumoniae KP63 after 18 hrs by rapid INT colorimetric assay in presence of efflux pump inhibitor phenylalanine arginine; conditions: KP63, 18 h
Klebsiella aerogenes [30] = experiment: Antimicrobial activity against Enterobacter aerogenes EA5 after 18 hrs by rapid INT colorimetric assay in presence of efflux pump inhibitor phenylalanine arginine; conditions: EA5, 18 h
Escherichia coli [31] = experiment: Antimicrobial activity against Escherichia coli ATCC 8739 after 18 hrs by rapid INT colorimetric assay in presence of efflux pump inhibitor phenylalanine arginine; conditions: ATCC 8739, 18 h; outline: as §3
Klebsiella pneumoniae [32] = experiment: Antimicrobial activity against Klebsiella pneumoniae ATCC 11296 after 18 hrs by rapid INT colorimetric assay; conditions: ATCC 11296, 18 h; outline: as §1
Enterobacter cloacae [33] = experiment: Antimicrobial activity against Enterobacter cloacae Ec1194 after 18 hrs by rapid INT colorimetric assay in presence of efflux pump inhibitor phenylalanine arginine; conditions: Ec1194, 18 h; outline: as §3
Klebsiella aerogenes [34] = experiment: Antimicrobial activity against Enterobacter aerogenes EA298 after 18 hrs by rapid INT colorimetric assay; conditions: EA298, 18 h; outline: as §1
Klebsiella pneumoniae [35] = experiment: Antimicrobial activity against Klebsiella pneumoniae KP55 after 18 hrs by rapid INT colorimetric assay; conditions: KP55, 18 h; outline: as §2
Enterobacter cloacae [36] = experiment: Antimicrobial activity against Enterobacter cloacae Ec07769 after 18 hrs by rapid INT colorimetric assay in presence of efflux pump inhibitor phenylalanine arginine; conditions: Ec07769, 18 h
Klebsiella pneumoniae [37] = experiment: Antimicrobial activity against Klebsiella pneumoniae ATCC 11296 after 18 hrs by rapid INT colorimetric assay in presence of efflux pump inhibitor phenylalanine arginine; conditions: ATCC 11296, 18 h
Enterobacter cloacae [38] = experiment: Antimicrobial activity against Enterobacter cloacae Ec1194 after 18 hrs by rapid INT colorimetric assay; conditions: Ec1194, 18 h; outline: as §2
Escherichia coli [39] = experiment: Antimicrobial activity against Escherichia coli ATCC 8739 after 18 hrs by rapid INT colorimetric assay; conditions: ATCC 8739, 18 h; outline: as §1
Klebsiella aerogenes [40] = experiment: Antimicrobial activity against Enterobacter aerogenes ATCC 13048 after 18 hrs by rapid INT colorimetric assay; conditions: ATCC 13048, 18 h; outline: as §2
Klebsiella aerogenes [41] = experiment: Antimicrobial activity against Enterobacter aerogenes EA-CM64 after 18 hrs by rapid INT colorimetric assay; conditions: EA-CM64, 18 h; outline: as §1
Escherichia coli [42] = experiment: Antimicrobial activity against Escherichia coli AG100 after 18 hrs by rapid INT colorimetric assay; conditions: AG100, 18 h; outline: as §1

## CC(C)=CCc1c(O)ccc(C(=O)/C=C/c2ccc(O)cc2)c1O [ISOBAVACHALCONE]
Escherichia coli [1]
  MIC: 16 µg/mL (≈ 49.3 µM)
Klebsiella aerogenes [2]
  MIC: 256 µg/mL (≈ 789 µM)
Klebsiella aerogenes [3]
  MIC: 128 µg/mL (≈ 395 µM)
Enterobacter cloacae [4]
  MIC: 128 µg/mL (≈ 395 µM)
Escherichia coli [5]
  MIC: 8 µg/mL
Klebsiella aerogenes [6]
  MIC: 0.5 µg/mL
Escherichia coli [7]
  MIC: 8 µg/mL
Klebsiella pneumoniae [8]
  MIC: 16 µg/mL (≈ 49.3 µM)
Klebsiella aerogenes [9]
  MIC: 256 µg/mL (≈ 789 µM)
Pseudomonas aeruginosa [10]
  MIC: 4 µg/mL
Pseudomonas aeruginosa [11]
  MIC: 64 µg/mL (≈ 197 µM)
Klebsiella aerogenes [12]
  MIC: 0.5 µg/mL
Klebsiella aerogenes [13]
  MIC: 64 µg/mL (≈ 197 µM)
Pseudomonas aeruginosa [14]
  MIC: 16 µg/mL
Escherichia coli [15]
  MIC: 2 µg/mL
Escherichia coli [16]
  MIC: 0.5 µg/mL
Klebsiella aerogenes [17]
  MIC: 8 µg/mL
Klebsiella aerogenes [18]
  MIC: 256 µg/mL
Pseudomonas aeruginosa [19]
  MIC: 64 µg/mL (≈ 197 µM)
Klebsiella aerogenes [20]
  MIC: 16 µg/mL
Escherichia coli [21]
  MIC: 128 µg/mL (≈ 395 µM)
Klebsiella aerogenes [22]
  MIC: 32 µg/mL
Escherichia coli [23]
  MIC: 64 µg/mL (≈ 197 µM)
Klebsiella pneumoniae [24]
  MIC: 4 µg/mL
Klebsiella aerogenes [25]
  MIC: 32 µg/mL (≈ 98.7 µM)
Escherichia coli [26]
  MIC: 64 µg/mL (≈ 197 µM)
Escherichia coli [27]
  MIC: 0.25 µg/mL
Klebsiella aerogenes [28]
  MIC: 16 µg/mL
Klebsiella pneumoniae [29]
  MIC: 0.5 µg/mL
Klebsiella aerogenes [30]
  MIC: 16 µg/mL
Escherichia coli [31]
  MIC: 8 µg/mL
Klebsiella pneumoniae [32]
  MIC: 32 µg/mL (≈ 98.7 µM)
Enterobacter cloacae [33]
  MIC: 1 µg/mL
Klebsiella aerogenes [34]
  MIC: 8 µg/mL (≈ 24.7 µM)
Klebsiella pneumoniae [35]
  MIC: 32 µg/mL (≈ 98.7 µM)
Enterobacter cloacae [36]
  MIC: 8 µg/mL
Klebsiella pneumoniae [37]
  MIC: 4 µg/mL
Enterobacter cloacae [38]
  MIC: 64 µg/mL (≈ 197 µM)
Escherichia coli [39]
  MIC: 256 µg/mL (≈ 789 µM)
Klebsiella aerogenes [40]
  MIC: 256 µg/mL (≈ 789 µM)
Klebsiella aerogenes [41]
  MIC: > 256 µg/mL
Escherichia coli [42]
  MIC: 64 µg/mL (≈ 197 µM)
